From ChEMBL document CHEMBL5244225, “Bioassay-Guided Isolation of Fungistatic Compounds from Mimosa caesalpiniifolia Leaves” (J Nat Prod, 2019)
Calls of active or inactive are those of the source. The calls are words filed in the database; no cut-off is given here.

Columns and labels:
Nakaseomyces glabratus [1] = assay: Antifungal activity against Candida glabrata ATCC 90030 assessed as inhibition of microbial growth incubated for 24 hrs by broth microdilution method; type: functional, organism-based; conditions: for IC50: ATCC 90030, 24 h; for IC90: ATCC 90030, time 24 hrs
Summary of the method: (§1)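 Broth microdilution following CLSI M27-A3 and supplement M27-S4. Pure compounds were tested at 100 down to 0.06 μg mL−1 in a 10-step series, diluted from DMSO (≤1% DMSO final). Fluconazole served as the fungistatic control. Plates were incubated at 37 °C for 24 h and growth was read spectrophotometrically at 530 nm. IC50 and IC90 were taken as 50% and 90% growth inhibition.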

Pichia kudriavzevii [2] = assay: Antifungal activity against Candida krusei ATCC 6258 assessed as inhibition of microbial growth incubated for 24 hrs by broth microdilution method; type: functional, organism-based; conditions: for IC50: ATCC 6258, 24 h; for IC90: ATCC 6258, time 24 hrs; summary of the method: as §1
Nakaseomyces glabratus [3] = assay: Antifungal activity against Candida glabrata ATCC 90030 assessed as inhibition of microbial growth incubated for 24 hrs in the presence of 3-(beta-D-glucopyranosyloxy)sitosterol by broth microdilution method; type: functional, organism-based; conditions: ATCC 90030, 24 h
Summary of the method: (§2)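 Checkerboard combination of two compounds, each serially diluted in Mueller−Hinton broth. Ranges were set so that, after adding inoculum, concentrations sat at the range averages. Plates were incubated for 24 h at 37 °C and growth was quantified at 530 nm, as in the single-agent microdilution test. The inhibitory concentration of each compound was determined in combination.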

Nakaseomyces glabratus [4] = assay: Additive antifungal activity against Candida glabrata ATCC 90030 assessed as fractional inhibitory concentration index incubated for 24 hrs in the presence of 3-(beta-D-glucopyranosyloxy)sitosterol by checkerboard assay; type: functional
Summary of the method: (§3)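 Checkerboard pairing of two compounds serially diluted in Mueller−Hinton broth, incubated for 24 h at 37 °C, with growth read spectrophotometrically at 530 nm. Each FIC is the compound's IC in combination divided by its IC alone, and ΣFIC is the sum of the FIC values. ΣFIC ≤0.5 was taken as synergy, 0.5–4 as no interaction and >4 as antagonism.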

Nakaseomyces glabratus [5] = assay: Selectivity index, ratio of IC50 for antifungal activity against Candida glabrata ATCC 90030 to IC50 for antifungal activity against Candida glabrata ATCC 90030 in the presence of 3-(beta-D-glucopyranosyloxy)sitosterol; type: functional
Pichia kudriavzevii [6] = assay: Synergistic antifungal activity against Candida krusei ATCC 6258 assessed as fractional inhibitory concentration index incubated for 24 hrs in the presence of 3-(beta-D-glucopyranosyloxy)sitosterol by checkerboard assay; type: functional; summary of the method: as §3
Pichia kudriavzevii [7] = assay: Antifungal activity against Candida krusei ATCC 6258 assessed as inhibition of microbial growth incubated for 24 hrs in the presence of 3-(beta-D-glucopyranosyloxy)sitosterol by broth microdilution method; type: functional, organism-based; conditions: ATCC 6258, 24 h; summary of the method: as §2
Pichia kudriavzevii [8] = assay: Antifungal activity against Candida krusei ATCC 6258 assessed as inhibition of microbial growth at 100 to 0.06 ug/ml incubated for 24 hrs by broth microdilution method; type: functional, organism-based; conditions: dose 100-0.06 µg/ml

| SMILES | IC50 (Nakaseomyces glabratus [1]) [µg/mL] | IC50 (Pichia kudriavzevii [2]) [µg/mL] | IC90 (Pichia kudriavzevii [2]) [µg/mL] | also measured |
| --- | --- | --- | --- | --- |
| C[C@H]1O[C@@H](c2c(O)cc(O)c3c(=O)cc(-c4ccc(O)cc4)oc23)C[C@@H](O)[C@@H]1O | 3.9 | 7.8 | 250 | IC90 (Nakaseomyces glabratus [1]): 500 µg/mL |
| CCOC(=O)c1cc(O)c(O)c(O)c1 [ETHYLGALLATE] | 15 | 15 |  | IC50 (Nakaseomyces glabratus [3]): 2.5 µg/mL; fractional inhibitory concentration index (FICI) (Nakaseomyces glabratus [4]): 0.5; Ratio IC50 (Nakaseomyces glabratus [5]): 100; fractional inhibitory concentration index (FICI) (Pichia kudriavzevii [6]): 0.1; IC50 (Pichia kudriavzevii [7]): 1 µg/mL |
| C[C@@H]1O[C@@H](O[C@H]2C(=O)[C@@H](O)[C@H](C)O[C@@H]2c2c(O)cc(O)c3c(=O)cc(-c4ccc(O)c(O)c4)oc23)[C@H](O)[C@H](O)[C@H]1O | 60 | 100 |  |  |
| O=C(O)/C=C/c1c(O)cc(O)c2c(=O)cc(-c3ccc(O)cc3)oc12 | 3.9 | 125 | 250 | IC90 (Nakaseomyces glabratus [1]): 250 µg/mL |
| OC(Cn1cncn1)(Cn1cncn1)c1ccc(F)cc1F [FLUCONAZOLE] | 4 | 16 |  |  |
| O=C(O)/C=C/c1c(O)cc2oc(-c3ccc(O)cc3)cc(=O)c2c1O | 3.9 | 15 |  |  |
| C[C@H]1O[C@@H](c2c(O)cc3oc(-c4ccc(O)cc4)cc(=O)c3c2O)C[C@H](O)[C@H]1O | 1000 | 250 | 1000 |  |
| C[C@@]12Oc3cc4oc(-c5ccc(O)cc5)cc(=O)c4c(O)c3[C@@H](C[C@H](O)[C@H]1O)O2 | 7.8 | 62.5 | 250 | IC90 (Nakaseomyces glabratus [1]): 500 µg/mL |
| O=c1cc(-c2ccc(O)c(O)c2)oc2cc(O)cc(O)c12 [LUTEOLIN] | 15 |  |  | Activity (Pichia kudriavzevii [8]): inactive |
| O=c1c(O)c(-c2ccc(O)c(O)c2)oc2cc(O)cc(O)c12 [QUERCETIN] | 60 | 100 |  |  |
| O=C(O)c1cc(O)c(O)c(O)c1 [GALLIC ACID] | 60 |  |  | Activity (Pichia kudriavzevii [8]): inactive |
| C[C@@H]1O[C@@H](O[C@H]2C(=O)[C@@H](O)[C@H](C)O[C@@H]2c2c(O)cc3oc(-c4ccc(O)c(O)c4)cc(=O)c3c2O)[C@H](O)[C@H](O)[C@H]1O | 100 |  |  | Activity (Pichia kudriavzevii [8]): inactive |
